ChEMBL document CHEMBL3272090, “A new type of anticonvulsant: 1-aryl-3-oxotetrahydroisoquinolines” (J Med Chem, 1977)
Activity calls are given as the source filed them.

Key:
[1] = Protective index, ratio of ED50 for neurotoxicity in po dosed mouse by rotarod test to ED50 for anticonvulsant activity in po dosed mouse assessed as protection against maximal electroshock-induced seizures; type: toxicity, organism-based; conditions: in vivo, read-out: Ratio ED50
Procedure, shortened: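 Index calculated as rotarod ED50 divided by MES ED50, both from mice dosed perorally in Tween suspension 3 h before testing.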

Mus musculus [2] = experiment: Neurotoxicity in po dosed mouse by rotarod test; type: toxicity, organism-based; conditions: in vivo
Procedure, shortened: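 Mice dosed perorally with Tween suspension 3 h before rotarod testing for neurotoxicity. Median effective dose with 95% confidence limits by Litchfield–Wilcoxon method.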

Mus musculus [3] = experiment: Anticonvulsant activity in mouse assessed as protection against pentylenetetrazole-induced convulsion at 300 mg/kg, po pretreated for 3 hrs; type: functional, organism-based; parameters: dose 300 mg/kg
Procedure, shortened: (§1)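 Peroral dosing in mice as Tween suspension, 3 h before pentylenetetrazole threshold test (Orloff method). Activity taken as a rise in threshold PTZ dose of at least 50% versus saline-pretreated controls.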

[4] = Acute toxicity in po dosed mouse assessed as mortality after 24 hrs; type: organism-based; conditions: in vivo
Mus musculus [5] = experiment: Anticonvulsant activity in mouse assessed as protection against maximal electroshock-induced seizures at 300 mg/kg, po pretreated for 3 hrs; type: functional, organism-based; parameters: dose 300 mg/kg
Procedure, shortened: (§2)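 Mice given compound perorally as a Tween suspension 3 h before maximal electroshock seizure testing (Swinyard method). Median effective dose with 95% confidence limits by Litchfield–Wilcoxon; doses up to 300 mg/kg examined.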

Mus musculus [6] = experiment: Anticonvulsant activity in po dosed mouse assessed as protection against maximal electroshock-induced seizures pretreated for 3 hrs; type: functional; procedure, shortened: as §2
Mus musculus [7] = experiment: Anticonvulsant activity in po dosed mouse assessed as protection against pentylenetetrazole-induced convulsion pretreated for 3 hrs; type: functional; procedure, shortened: as §1

Row | Structure (SMILES) | selectivity ratio [1] | ED50 (Mus musculus [2]) [mg/kg] | Activity (Mus musculus [3]) | LD50 at 24 h [4] [mg/kg] | Activity (Mus musculus [5]) | ED50 (Mus musculus [6]) [mg/kg] | ED50 (Mus musculus [7]) [mg/kg]
1 | CNCC(=O)Nc1ccc(C2NC(=O)C(C)(C)c3ccccc32)cc1 (configuration not stated) | 24 | 600 | inactive | > 2000 | – | – | –
2 | CC(C)C1C(=O)NC(c2ccc(NC(=O)CCCN3CCCC3)cc2)c2ccccc21 (configuration not stated) | – | 86 | inactive | > 1000 | inactive | – | –
3 | O=C1Cc2ccccc2C(c2ccc(NC(=O)NCc3ccccc3)cc2)N1 (configuration not stated) | > 7 | > 2000 | inactive | > 2000 | – | 275 | –
4 | O=C1NC(=O)C(c2ccccc2)(c2ccccc2)N1 [PHENYTOIN] | 15 | 79.5 | – | > 1000 | – | 5.2 | 26
5 | CCNCC(=O)Nc1ccc(C2NC(=O)C(C)(C)c3ccccc32)cc1 (configuration not stated) | – | 760 | – | > 2000 | inactive | – | –
6 | O=C(CCCN1CCCC1)Nc1ccc(C2NC(=O)Cc3ccccc32)cc1 (configuration not stated) | > 9 | > 2000 | inactive | > 2000 | – | 215 | –
7 | CC1(C)C(=O)NC(c2ccc(NC(=O)CN3CCOCC3)cc2)c2ccccc21 (configuration not stated) | > 20 | > 1600 | – | 2000 | – | 78 | 300
8 | CCCCNCC(=O)Nc1ccc(C2NC(=O)C(C)(C)c3ccccc32)cc1 (configuration not stated) | 14 | 335 | inactive | > 2000 | – | 23.5 | –
9 | CCCNCC(=O)Nc1ccc(C2NC(=O)C(C(C)C)c3ccccc32)cc1 (configuration not stated) | 2.5 | 50 | inactive | 600 | – | 19.6 | –
10 | CNCC(=O)Nc1ccc(C2NC(=O)Cc3ccccc32)cc1 (configuration not stated) | 12 | 270 | – | 600 | – | – | –
11 | CC1C(=O)NC(c2ccc(N)cc2)c2ccccc21 (configuration not stated) | 10 | 250 | – | > 2000 | – | 26 | 100
12 | CCCNCC(=O)Nc1ccc(C2NC(=O)C(C)c3ccccc32)cc1 (configuration not stated) | 15 | 340 | – | > 1600 | – | – | 100
13 | Nc1ccc(Cl)c(C2NC(=O)Cc3ccccc32)c1Cl (configuration not stated) | – | > 1000 | inactive | > 1000 | inactive | – | –
14 | CCCNCC(=O)Nc1ccc(C2NC(=O)C(C)(C)c3ccccc32)cc1 (configuration not stated) | 14 | 435 | – | > 1600 | – | – | –
15 | CC(C)C1C(=O)NC(c2ccc(N)cc2)c2ccccc21 (configuration not stated) | 18 | 358 | – | > 1600 | – | 20 | 20
16 | CCN(CC)CC(=O)Nc1ccc(C2NC(=O)C(C)(C)c3ccccc32)cc1 (configuration not stated) | 15 | 1300 | inactive | 1600 | – | 90 | –

Row | Structure (SMILES) | selectivity ratio [1] | ED50 (Mus musculus [2]) [mg/kg] | Activity (Mus musculus [3]) | LD50 at 24 h [4] [mg/kg] | Activity (Mus musculus [5]) | ED50 (Mus musculus [6]) [mg/kg] | ED50 (Mus musculus [7]) [mg/kg]
17 | O=C1Cc2ccccc2C(c2ccccc2)N1 (configuration not stated) | 7 | 730 | inactive | 1060 | – | 105 | –
18 | CC(C)NCC(=O)Nc1ccc(C2NC(=O)C(C)(C)c3ccccc32)cc1 (configuration not stated) | 59 | 1600 | – | > 2000 | – | – | 100
19 | Cl.Nc1ccc(C2NC(=O)Cc3ccccc32)cc1 (configuration not stated) | 5 | 95 | – | 795 | – | 19 | 50
20 | CCCNCC(=O)Nc1ccc(C2NC(=O)Cc3ccccc32)cc1 (configuration not stated) | 24 | 490 | – | 2000 | – | 20.6 | –
21 | CC1(C)C(=O)NC(c2ccccc2N)c2ccccc21 (configuration not stated) | > 9 | > 1000 | – | > 1000 | – | 110 | –
22 | CCNCC(=O)Nc1ccc(C2NC(=O)Cc3ccccc32)cc1 (configuration not stated) | 51 | 520 | – | > 1600 | – | – | –
23 | Cc1ccc2c(c1)C(c1ccc(N)cc1)NC(=O)C2(C)C (configuration not stated) | 15 | 1030 | – | > 1600 | – | 70 | 300
24 | CCCCN(CCCC)CC(=O)Nc1ccc(C2NC(=O)C(C)(C)c3ccccc32)cc1 (configuration not stated) | 10 | 600 | inactive | > 2000 | – | 62 | –
25 | Nc1ccccc1C1NC(=O)Cc2ccccc21 (configuration not stated) | 7 | 940 | inactive | > 2000 | – | 140 | –
26 | O=C(CN1CCOCC1)Nc1ccc(C2NC(=O)Cc3ccccc32)cc1 (configuration not stated) | > 29 | > 1600 | inactive | > 1600 | – | 55 | –
27 | CC1(C)C(=O)NC(c2ccc(NC(=O)CN3CCCCC3)cc2)c2ccccc21 (configuration not stated) | > 36 | > 2000 | inactive | > 2000 | – | 62 | –
28 | CC1(C)C(=O)NC(c2ccc(N)cc2)c2ccccc21 (configuration not stated) | 12 | 240 | – | > 1600 | – | 20 | 100
29 | O=C(CN1CCCCC1)Nc1ccc(C2NC(=O)Cc3ccccc32)cc1 (configuration not stated) | – | > 2000 | – | > 2000 | inactive | – | 300
30 | CC(C)NCC(=O)Nc1ccc(C2NC(=O)Cc3ccccc32)cc1 (configuration not stated) | 26 | 270 | – | > 1000 | – | – | –
31 | CC1(C)C(=O)NC(c2ccc(NC(=O)CN)cc2)c2ccccc21 (configuration not stated) | 13 | 420 | inactive | > 1000 | – | 32.5 | –
32 | CCCNCC(=O)Nc1ccccc1C1NC(=O)Cc2ccccc21 (configuration not stated) | > 11 | > 2000 | – | > 2000 | – | 180 | 300
